Tests used:
[1] = tested on: Leishmania tropica; experiment: Percentage of growth inhibition of wild type Leishmania tropica Lines at 7 uM.; type: functional
Outline: (§1)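 Intrinsic toxicity on the wild-type L. tropica LRC clone, with no DNM present. Log-phase promastigotes were plated at 3 × 10⁵ cells/well in RPMI 1640-modified medium with 20% FBS, with sesquiterpene diluted from DMSO stocks, for 72 h at 28 °C. MTT was added for 4 h, then 20% SDS, and A540 read. Percent growth inhibition is taken against untreated control absorbance.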

[2] = tested on: Leishmania tropica; experiment: (§2) Percentage of growth inhibition of wild type Leishmania tropica lines at 15 uM; type: functional; outline: as §1
[3] = tested on: Leishmania tropica; experiment: Percentage of growth inhibition of multidrug resistance Leishmania tropica Lines at 3 uM; type: functional
Outline: (§3)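 Log-phase MDR promastigotes were plated at 3 × 10⁵ cells/well in RPMI 1640-modified medium with 20% FBS and 150 µM DNM. Sesquiterpenes (DMSO stocks diluted in medium) were added and cells kept 72 h at 28 °C. MTT was added for 4 h, formazan dissolved in 20% SDS and A540 read. Growth inhibition is relative to DNM-treated controls without modulator.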

[4] = tested on: Leishmania tropica; experiment: Percentage of growth inhibition of wild type Leishmania tropica Lines at 3 uM.; type: functional; outline: as §1
[5] = tested on: Leishmania tropica; experiment: Percentage of growth inhibition of multidrug resistance Leishmania tropica Lines at 1 uM; type: functional; outline: as §3
[6] = tested on: Leishmania tropica; experiment: Percentage of growth inhibition of multidrug resistance Leishmania tropica Lines at 7 uM.; type: functional; outline: as §3
[7] = tested on: Leishmania tropica; experiment: Percentage of growth inhibition of multidrug resistance Leishmania tropica Lines at 15 uM; type: functional; outline: as §3
[8] = tested on: Leishmania tropica; experiment: Percent growth inhibition of wild type Leishmania tropica at 1 uM; type: functional; outline: as §1
[9] = tested on: Leishmania tropica; experiment: Percentage of growth inhibition of multidrug resistance Leishmania tropica Lines at 3 uM.; type: functional; outline: as §3
[10] = tested on: Leishmania tropica; experiment: Percentage of growth inhibition of multidrug resistance Leishmania tropica Lines at 1 uM.; type: functional; outline: as §3
[11] = tested on: Leishmania tropica; experiment: Percentage of growth inhibition of multidrug resistance Leishmania tropica Lines at 7 uM; Value ranges from 0 to 6%; type: functional; outline: as §3
[12] = tested on: Leishmania tropica; experiment: Ratio of IC50 of the multidrug resistance Leishmania tropica Line to that of IC50 of the wild type line at 15 uM; type: functional
Outline: (§4)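 Resistance index is the DNM IC50 in the MDR L. tropica line divided by the DNM IC50 in the wild-type line. MDR IC50s were obtained with sesquiterpene at 7 or 15 µM. Growth was read by 72 h MTT assay at 28 °C. Data are from three independent experiments.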

[13] = tested on: Leishmania tropica; experiment: Concentration required to inhibit the growth of multidrug resistance Leishmania tropica Line in the presence of DNM at 15 uM; type: functional, organism-based
[14] = tested on: Leishmania tropica; experiment: as §2; type: functional; remark: listed apart in the source
Outline: (§5)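 WT L. tropica LRC-strain promastigotes (log phase, RPMI 1640-modified medium + 20% heat-inactivated FBS, 28 °C) seeded at 3 × 10⁵ cells/well and exposed without DNM to sesquiterpenes diluted from DMSO stocks. After 72 h at 28 °C, MTT (5 mg/mL in PBS) was added for 4 h, formazan dissolved in 20% SDS, A540 read. Growth inhibition (%) calculated relative to untreated control absorbance.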

[15] = tested on: Leishmania tropica; experiment: Ratio of IC50 of the multidrug resistance Leishmania tropica Line to that of IC50 of the wild type line at 7 uM; type: functional; outline: as §4
[16] = tested on: Leishmania tropica; experiment: Percentage of growth inhibition of wild type Leishmania tropica Lines at 7 uM; type: functional; outline: as §5
[17] = tested on: Leishmania tropica; experiment: Concentration required to inhibit the growth of multidrug resistance Leishmania tropica Line in the presence of DNM at 7 uM; type: functional, organism-based
[18] = tested on: Leishmania tropica; experiment: Percentage of growth inhibition of wild type Leishmania tropica Lines at 3 uM; type: functional; outline: as §5

Row | SMILES | inhibition at 7 µM [1] | inhibition at 15 µM [2] | inhibition at 3 µM [3] | inhibition at 3 µM [4] | inhibition at 1 µM [5] | inhibition at 7 µM [6] | inhibition at 15 µM [7] | inhibition at 1 µM [8] | inhibition at 3 µM [9] | inhibition at 1 µM [10] | inhibition at 7 µM [11] | RI [12] | IC50 [13] | inhibition at 15 µM [14] | RI [15] | inhibition at 7 µM [16] | IC50 [17] | inhibition at 3 µM [18]
1 | CC(=O)O[C@H]1C[C@](C)(O)C23OC(C)(C)C(C[C@H](OC(=O)c4ccco4)[C@]2(C)[C@H]1OC(C)=O)[C@H]3OC(=O)C(C)(C)C (some centres not stated) | < 6% | < 6% | 44.5% | < 6% | 18.1% | 82.5% | 96.7% | < 6% |  |  |  |  |  |  |  |  |  | 
2 | CC(=O)O[C@H]1[C@@H](OC(=O)c2ccco2)C[C@](C)(O)C23OC(C)(C)C(C[C@H](OC(=O)c4ccco4)[C@]12C)[C@H]3O (some centres not stated) | < 6% | < 6% |  | < 6% |  | 28.5% | 44.5% | < 6% | < 6% | < 6% |  |  |  |  |  |  |  | 
3 | CC(=O)O[C@H]1[C@@H](O)C[C@](C)(O)C23OC(C)(C)C(C[C@H](OC(=O)c4ccco4)[C@]12C)[C@H]3OC(=O)c1ccco1 (some centres not stated) | < 6% | < 6% |  | < 6% |  | 9.1% | 28.7% | < 6% | 6% | < 6% |  |  |  |  |  |  |  | 
4 | CC(=O)O[C@H]1C[C@](C)(O)C23OC(C)(C)C(C[C@H](OC(=O)c4ccco4)[C@]2(C)[C@H]1OC(C)=O)[C@H]3OC(=O)C(F)(F)F (some centres not stated) | < 6% | < 6% |  | < 6% |  |  | 7.1% | < 6% | 6% | < 6% | 6% |  |  |  |  |  |  | 
5 | CC(=O)OC[C@]12[C@@H](OC(=O)c3ccccc3)CC3[C@@H](OC(=O)c4ccccc4)C1(OC3(C)C)[C@@](C)(O)C[C@H](OC(C)=O)[C@@H]2OC(C)=O (some centres not stated) |  |  | 77.5% |  | 18% | 89.9% | 90.9% | < 6% |  |  |  | 5.2 | 20 µM | 15.2% | 10.2 | 11% | 39 µM | 6.9%
6 | CC(=O)O[C@@H]1C2C[C@H](OC(=O)c3ccco3)[C@]3(C)[C@@H](OC(C)=O)[C@@H](OC(=O)c4ccccc4)C[C@](C)(O)C13OC2(C)C (some centres not stated) | < 6% | < 6% |  | < 6% |  | 14.3% | 45% | < 6% | 6% | < 6% |  |  |  |  |  |  |  | 
7 | CCCCCCCCCCCC(=O)O[C@@H]1C2C[C@H](OC(=O)c3ccco3)[C@]3(C)[C@@H](OC(C)=O)[C@@H](OC(=O)c4ccccc4)C[C@](C)(O)C13OC2(C)C (some centres not stated) | < 6% | < 6% |  | < 6% |  |  | 9.2% | < 6% | 6% | < 6% | 6% |  |  |  |  |  |  | 
8 | CC(=O)O[C@H]1[C@@H](OC(=O)c2ccccc2)C[C@](C)(O)C23OC(C)(C)C(C[C@H](OC(=O)c4ccco4)[C@]12C)[C@H]3OC(=O)C(C)(C)C (some centres not stated) | < 6% | < 6% |  | < 6% |  | 25.9% | 77.6% | < 6% | 11.2% | < 6% |  |  |  |  |  |  |  | 
9 | CC(=O)O[C@H]1CC[C@](C)(O)C23OC(C)(C)C(C[C@H](OC(=O)c4ccco4)[C@]12C)[C@H]3OC(=O)c1ccco1 (some centres not stated) |  |  | 66.9% |  | 20.3% | 89% | 89.9% | < 6% |  |  |  |  |  | 24.6% |  | 16.4% |  | 14.8%
10 | COc1ccc(C(=O)O[C@@H]2C3C[C@H](OC(=O)c4ccco4)[C@]4(C)[C@@H](OC(C)=O)[C@@H](OC(C)=O)C[C@](C)(O)C24OC3(C)C)cc1 (some centres not stated) | < 6% |  | 35.4% | < 6% | 11.9% | 85% | 98.4% | < 6% |  |  |  |  |  | 17.2% |  |  |  | 
11 | CC(=O)O[C@H]1C[C@](C)(O)C23OC(C)(C)C(C[C@H](OC(=O)c4ccco4)[C@]2(C)[C@H]1OC(C)=O)[C@H]3O (some centres not stated) | < 6% | < 6% |  | < 6% |  |  | 10.9% | < 6% | < 6% | < 6% | 6% |  |  |  |  |  |  | 
12 | CC(=O)O[C@H]1C[C@](C)(O)C23OC(C)(C)C(C[C@H](OC(=O)c4ccco4)[C@]2(C)[C@H]1OC(C)=O)[C@H]3OC(=O)c1ccc([N+](=O)[O-])cc1 (some centres not stated) | < 6% | < 6% |  | < 6% |  | 15.5% | 59.5% | < 6% | 6% | < 6% |  |  |  |  |  |  |  | 
13 | CCCCCCCCCCCC(=O)O[C@@H]1C2C[C@H](OC(=O)c3ccco3)[C@]3(C)[C@@H](OC(C)=O)[C@@H](OC(C)=O)C[C@](C)(O)C13OC2(C)C (some centres not stated) | < 6% | < 6% | 8.8% | < 6% |  | 29.2% | 80.5% | < 6% |  | < 6% |  |  |  |  |  |  |  | 
14 | CC(=O)OC[C@]12[C@@H](OC(=O)c3ccco3)CC3[C@@H](OC(=O)c4ccco4)C1(OC3(C)C)[C@@](C)(O)C[C@H](OC(C)=O)[C@@H]2OC(C)=O (some centres not stated) | < 6% |  | 79.6% | < 6% | 25.7% | 89.5% | 94.3% | < 6% |  |  |  | 2.9 | 11 µM | 7.2% | 8.7 |  | 33.3 µM | 
15 | CC(=O)O[C@H]1C[C@](C)(O)C23OC(C)(C)C(C[C@H](OC(=O)c4ccco4)[C@]2(C)[C@H]1OC(C)=O)[C@H]3OC(=O)c1ccco1 (some centres not stated) |  |  | 83.5% | < 6% | 24.5% | 90.9% | 94.4% | < 6% |  |  |  | 2.3 | 9 µM | 15.2% | 7.8 | 9.7% | 30 µM | 
16 | CC(=O)O[C@H]1[C@@H](OC(=O)c2ccccc2)C[C@](C)(O)C23OC(C)(C)C(C[C@H](OC(=O)c4ccco4)[C@]12C)[C@H]3OC(=O)C(F)(F)F (some centres not stated) | < 6% | < 6% |  | < 6% |  | 9.7% | 36.9% | < 6% | < 6% | < 6% |  |  |  |  |  |  |  | 
17 | CC(=O)O[C@H]1C[C@](C)(O)C23OC(C)(C)C(C[C@H](OC(=O)c4ccco4)[C@]2(C)[C@H]1OC(C)=O)[C@H]3OC(C)=O (some centres not stated) | < 6% | < 6% |  | < 6% |  | 17.1% | 50.6% | < 6% | < 6% | < 6% |  |  |  |  |  |  |  | 
18 | CC(=O)O[C@H]1[C@@H](OC(=O)c2ccccc2)C[C@](C)(O)C23OC(C)(C)C(C[C@H](OC(=O)c4ccco4)[C@]12C)[C@H]3O (some centres not stated) | < 6% |  | 11.1% | < 6% |  | 41.1% | 81.9% | < 6% |  | < 6% |  |  |  | 8% |  |  |  | 
19 | CC(=O)O[C@H]1[C@@H](OC(=O)c2ccco2)C[C@](C)(O)C23OC(C)(C)C(C[C@H](OC(=O)c4ccco4)[C@]12C)[C@H]3OC(=O)c1ccco1 (some centres not stated) |  |  | 52.9% |  | 10% | 86.2% | 93.5% | < 6% |  |  |  |  |  | 23.4% |  | 18.1% |  | 13.8%
20 | CC(=O)O[C@H]1[C@@H](OC(=O)c2ccccc2)C[C@](C)(O)C23OC(C)(C)C(C[C@H](OC(=O)c4ccco4)[C@]12C)[C@H]3OC(=O)c1ccco1 (some centres not stated) |  |  | 74.8% |  | 11.7% | 93.7% | 92.7% | < 6% |  |  |  |  |  | 35.3% |  | 21.4% |  | 16.5%

Reference: ChEMBL document CHEMBL1148393, “SAR studies of dihydro-beta-agarofuran sesquiterpenes as inhibitors of the multidrug-resistance phenotype in a Leishmania tropica line overexpressing a P-glycoprotein-like transporter” (J Med Chem, 2004)
